Measurements published in ChEMBL document CHEMBL1157643, “SAR and molecular mechanism study of novel acylhydrazone compounds targeting HIV-1 CA” (Bioorg Med Chem, 2010).
Values belong to the molecule of their own block, whether it stands above or below them. Active and inactive are the calls of the source. No cut-off for these calls is given here.

Assays:
[1] = Therapeutic index, TC50 for human CEM174 cells to EC50 for SIV-induced syncytium in human CEM174 cells; assay type: cell-based; conditions: read-out: TI
Method in brief: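 Ratio TC₅₀/EC₅₀. TC₅₀ comes from the MTT proliferation assay in uninfected CEM174 cells. EC₅₀ comes from microscopic scoring of syncytia in CEM174 cells infected with 100 TCID₅₀ SIV per well. Both were run over 5 days at 37 °C, 5% CO₂.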

[2] = Cytotoxicity against mock-infected human CEM174 cells after 5 days by MTT assay; assay type: cell-based; conditions: read-out: TC50
Method in brief: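 Uninfected CEM174 cells handled as in the antiviral assay (1 × 10⁵ cells/mL, compound dilutions, 5 days, 37 °C, 5% CO₂). Proliferation read by MTT reduction. TC₅₀ = concentration inhibiting cell proliferation by 50%.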

[3] = test system: Simian immunodeficiency virus; test: Antiviral activity against SIV-induced syncytium in human CEM174 cells assessed as inhibition of virus-induced cytopathogenicity after 5 days; assay type: functional, organism-based; conditions: CEM174, 120 h
Method in brief: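 CEM174 cells at 1 × 10⁵ cells/mL in 96-well format, infected with 100 TCID₅₀ SIV per well alongside serial dilutions of compound. Incubated 5 days at 37 °C, 5% CO₂, humidified. Syncytium (giant cell) formation scored microscopically. EC₅₀ = concentration protecting cells 50% against SIV cytopathogenicity.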

[4] = biological target: Structural capsid protein (Human immunodeficiency virus 1) (UniProt Q76129); test: Binding affinity to HIV1 capsid protein assessed as viral capsid assembly rate at 1 mM by ultraviolet spectrophotometry (RVb= 60.56 +/- 3.77 milliOD/min)
[5] = biological target: Structural capsid protein (Human immunodeficiency virus 1) (UniProt Q76129); test: Binding affinity to HIV1 capsid protein assessed as inhibition of viral capsid assembly at 1 mM after 600 mins by turbidity-based ultraviolet spectrophotometry

Sequence of Structural capsid protein (Human immunodeficiency virus 1) (Q76129 as listed by the source): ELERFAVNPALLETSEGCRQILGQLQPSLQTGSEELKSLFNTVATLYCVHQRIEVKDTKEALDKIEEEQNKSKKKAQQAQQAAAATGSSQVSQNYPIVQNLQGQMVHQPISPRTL

SMILES: COc1ccc(C(=O)N[C@@H](Cc2ccc(O)cc2)C(=O)N/N=C/c2ccco2)cc1
- selectivity ratio [1]: 3.38
- CC50 at 120 h [2]: 30.6 µM
- EC50 [3]: 9.03 µM
- Activity (milli optical density/minute) [4]: 19.1

SMILES: COc1ccc(C(=O)N[C@@H](Cc2ccc(O)cc2)C(=O)N/N=C/c2ccc(O)cc2)cc1
- selectivity ratio [1]: > 12.8
- CC50 at 120 h [2]: > 100 µM
- EC50 [3]: 7.81 µM
- Activity (milli optical density/minute) [4]: 8.77

SMILES: COc1ccc(C(=O)N[C@@H](Cc2ccc(O)cc2)C(=O)N/N=C/c2ccccc2)cc1
- selectivity ratio [1]: > 21.7
- CC50 at 120 h [2]: > 100 µM
- EC50 [3]: 4.61 µM
- Activity (milli optical density/minute) [4]: 32.5

SMILES: COc1ccc(C(=O)N[C@@H](Cc2c[nH]cn2)C(=O)N/N=C/c2ccc([N+](=O)[O-])cc2)cc1
- selectivity ratio [1]: > 22.7
- CC50 at 120 h [2]: > 100 µM
- EC50 [3]: 4.4 µM
- Activity (milli optical density/minute) [4]: 12.6

SMILES: COc1ccc(C(=O)N[C@H](C(=O)N/N=C/c2ccc(Cl)cc2)[C@@H](C)O)cc1
- selectivity ratio [1]: > 20.1
- CC50 at 120 h [2]: > 100 µM
- EC50 [3]: 4.98 µM
- Activity (milli optical density/minute) [4]: 49.5

SMILES: COc1ccc(C(=O)N[C@@H](Cc2c[nH]cn2)C(=O)N/N=C/c2ccccc2)cc1
- selectivity ratio [1]: > 179
- CC50 at 120 h [2]: > 100 µM
- EC50 [3]: 0.56 µM
- Activity (milli optical density/minute) [4]: 3.26
- inhibition [5]: Active

SMILES: CC[C@@H](C)[C@H](NC(=O)c1ccc(OC)cc1)C(=O)N/N=C/c1ccc(C)cc1
- selectivity ratio [1]: > 7.2
- CC50 at 120 h [2]: > 100 µM
- EC50 [3]: 13.9 µM
- Activity (milli optical density/minute) [4]: 33.4
- inhibition [5]: inactive

SMILES: COc1ccc(C(=O)N[C@H](C(=O)N/N=C/c2ccc(C)cc2)[C@H](C)O)cc1
- selectivity ratio [1]: > 12.2
- CC50 at 120 h [2]: > 100 µM
- EC50 [3]: 8.17 µM
- Activity (milli optical density/minute) [4]: 11.9

SMILES: COc1ccc(C(=O)N[C@H](C(=O)N/N=C/c2ccc(O)cc2)[C@@H](C)O)cc1
- selectivity ratio [1]: > 12.3
- CC50 at 120 h [2]: > 100 µM
- EC50 [3]: 8.13 µM
- Activity (milli optical density/minute) [4]: 24.9

SMILES: COc1ccc(C(=O)N[C@@H](Cc2c[nH]cn2)C(=O)N/N=C/c2ccco2)cc1
- selectivity ratio [1]: > 11.8
- CC50 at 120 h [2]: > 100 µM
- EC50 [3]: 8.44 µM
- Activity (milli optical density/minute) [4]: 29.3

- EC50 [3]: 6.41 µM
SMILES: COc1ccc(C(=O)N[C@@H](C)C(=O)N/N=C/c2ccccc2)cc1
- selectivity ratio [1]: > 15.6
- CC50 at 120 h [2]: > 100 µM

SMILES: COc1ccc(C(=O)N[C@@H](Cc2c[nH]cn2)C(=O)N/N=C/c2ccc(C)cc2)cc1
- selectivity ratio [1]: > 64.5
- CC50 at 120 h [2]: > 100 µM
- EC50 [3]: 1.55 µM
- Activity (milli optical density/minute) [4]: 6.05

SMILES: COc1ccc(C(=O)N[C@H](C(=O)N/N=C/c2ccccc2)[C@H](C)O)cc1
- selectivity ratio [1]: > 130
- CC50 at 120 h [2]: > 100 µM
- EC50 [3]: 0.77 µM
- Activity (milli optical density/minute) [4]: 21.4

SMILES: COc1ccc(C(=O)N[C@@H](Cc2c[nH]cn2)C(=O)N/N=C/c2ccc(O)cc2)cc1
- selectivity ratio [1]: > 31.4
- CC50 at 120 h [2]: > 100 µM
- EC50 [3]: 3.18 µM
- Activity (milli optical density/minute) [4]: 24.7

- EC50 [3]: 0.17 µM
SMILES: Cc1ccc(S(=O)(=O)C[C@@H](Cc2ccccc2)C(=O)N/N=C/c2ccc3c(c2)OCO3)cc1

SMILES: CCC(C)[C@H](NC(=O)c1ccc(OC)cc1)C(=O)N/N=C/c1ccc(Cl)cc1 (mixture of isomers)
- selectivity ratio [1]: > 12.3
- CC50 at 120 h [2]: > 100 µM
- EC50 [3]: 8.1 µM
- Activity (milli optical density/minute) [4]: 10.2

SMILES: CC[C@@H](C)[C@H](NC(=O)c1ccc(OC)cc1)C(=O)N/N=C/c1ccco1
- selectivity ratio [1]: > 58.8
- CC50 at 120 h [2]: > 100 µM
- EC50 [3]: 1.7 µM
- Activity (milli optical density/minute) [4]: 5.82

SMILES: COc1ccc(C(=O)N[C@@H](Cc2ccc(O)cc2)C(=O)N/N=C/c2ccc(Cl)cc2)cc1
- selectivity ratio [1]: 2.69
- CC50 at 120 h [2]: 40 µM
- EC50 [3]: 14.9 µM
- Activity (milli optical density/minute) [4]: 24.3
- inhibition [5]: inactive

SMILES: CC[C@@H](C)[C@H](NC(=O)c1ccc(OC)cc1)C(=O)N/N=C/c1ccccc1
- selectivity ratio [1]: 10.2
- CC50 at 120 h [2]: 77.9 µM
- EC50 [3]: 7.65 µM
- Activity (milli optical density/minute) [4]: 25.4

SMILES: CC[C@@H](C)[C@H](NC(=O)c1ccc(OC)cc1)C(=O)N/N=C/c1ccc(O)cc1
- selectivity ratio [1]: > 24.1
- CC50 at 120 h [2]: > 100 µM
- EC50 [3]: 4.15 µM
- Activity (milli optical density/minute) [4]: 30.1

- EC50 [3]: 4.08 µM
SMILES: COc1ccc(C(=O)N[C@H](C(=O)N/N=C/c2ccccc2)C(C)C)cc1
- selectivity ratio [1]: > 24.5
- CC50 at 120 h [2]: > 100 µM

SMILES: COc1ccc(C(=O)N[C@@H](Cc2ccc(O)cc2)C(=O)N/N=C/c2ccc(C)cc2)cc1
- selectivity ratio [1]: 7.9
- CC50 at 120 h [2]: 41.1 µM
- EC50 [3]: 5.21 µM
- Activity (milli optical density/minute) [4]: 20.4

SMILES: COc1ccc(/C=N/NC(=O)[C@H](Cc2c[nH]cn2)NC(=O)c2ccc(OC)cc2)cc1
- selectivity ratio [1]: > 244
- CC50 at 120 h [2]: > 100 µM
- EC50 [3]: 0.41 µM
- Activity (milli optical density/minute) [4]: 3.58
- inhibition [5]: Active

SMILES: COc1ccc(C(=O)N[C@@H](Cc2c[nH]cn2)C(=O)N/N=C/c2ccc(Cl)cc2)cc1
- selectivity ratio [1]: > 30.6
- CC50 at 120 h [2]: > 100 µM
- EC50 [3]: 3.27 µM
- Activity (milli optical density/minute) [4]: 8.89
